Bioassay records from PubChem.
TRPC4 potent = TRPC4 (mouse) allosteric potentiation; Q9QUQ5; HEK293 TRPC4beta/mu-opioid, DAMGO EC20, Fluo-4 Ca2+ flux; active compounds read high; B-score at 10 µM; hit rate 0.42% among 310,000;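 active = B-score of calcium response area above 5 SD of library B-scores, with initial fluorescence ratio within 5 SD of library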;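 also: B-score of integrated fluorescence ratio over time as area under calcium response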
TRPC4 block = inhibitors of mouse TRPC4 channel; Q9QUQ5; HEK293 TRPC4beta/mu-opioid, DAMGO-evoked Fluo4 calcium flux; active compounds read low; B-score at 10 µM; hit rate 0.39% among 300,000; AID 2247;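 active = B-score over 3 SD under the library average, no early fluorescence shift, positive overall ratio signal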
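Assay system: HEK293 cells with stable TRPC4beta plus mu-opioid receptor expression. Dosing: single dose. Measured by: Fluo4 Ca2+ flux fluorescence. Also added: DAMGO in two steps, submaximal then maximal. Read-out: B score from integrated Fluo4 fluorescence ratio.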
TRPC6 act = mouse TRPC6 channel activation. Q61143. HEK293-TRPC6 membrane potential dye fluorescence; active compounds read high. B-score at 10 µM. hit rate 0.13% among 310,000;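 active = B-score of the integrated fluorescence ratio above library mean plus 3 SD, and starting fluorescence ratio within library mean plus 5 SD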;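 also: higher score means more depolarization so channel activation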
Target sequence (Q61143 whole entry, looked up): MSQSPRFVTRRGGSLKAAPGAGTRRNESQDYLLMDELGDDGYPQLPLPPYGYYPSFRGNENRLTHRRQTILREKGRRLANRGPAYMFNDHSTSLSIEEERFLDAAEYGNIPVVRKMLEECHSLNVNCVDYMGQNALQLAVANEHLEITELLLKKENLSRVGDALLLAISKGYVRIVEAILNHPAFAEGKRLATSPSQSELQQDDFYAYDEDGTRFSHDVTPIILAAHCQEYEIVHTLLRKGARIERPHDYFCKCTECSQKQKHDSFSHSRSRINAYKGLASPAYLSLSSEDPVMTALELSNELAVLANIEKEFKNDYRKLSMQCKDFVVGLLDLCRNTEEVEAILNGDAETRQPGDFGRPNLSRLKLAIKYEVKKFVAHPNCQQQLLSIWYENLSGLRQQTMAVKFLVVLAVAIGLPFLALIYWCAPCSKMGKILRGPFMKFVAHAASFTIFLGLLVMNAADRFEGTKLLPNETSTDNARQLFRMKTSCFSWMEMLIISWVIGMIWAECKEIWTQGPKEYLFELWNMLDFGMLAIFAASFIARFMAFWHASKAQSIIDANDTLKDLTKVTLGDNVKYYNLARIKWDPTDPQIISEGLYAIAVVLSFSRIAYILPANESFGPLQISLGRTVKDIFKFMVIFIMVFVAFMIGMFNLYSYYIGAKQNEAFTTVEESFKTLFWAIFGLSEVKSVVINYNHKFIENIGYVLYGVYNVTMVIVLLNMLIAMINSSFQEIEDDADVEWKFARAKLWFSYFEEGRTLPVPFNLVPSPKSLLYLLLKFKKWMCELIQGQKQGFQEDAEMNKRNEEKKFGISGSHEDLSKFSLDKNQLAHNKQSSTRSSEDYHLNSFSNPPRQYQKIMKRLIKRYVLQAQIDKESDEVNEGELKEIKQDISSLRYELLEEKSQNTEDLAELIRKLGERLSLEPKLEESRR
TRPC4 act = opens the mouse TRPC4 cation channel. HEK293 TRPC4beta/mu-opioid, Fluo4 calcium fluorescence; active compounds read high. B-score at 10 µM. hit rate 0.49% among 310,000;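 active = B-score above 5 SD of library B-scores, and initial fluorescence ratio not above library mean plus 5 SD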;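 also: positive B-score marks a calcium rise read as TRPC4 activation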
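System – HEK293 cells stably co-expressing mouse TRPC4beta and mu-opioid receptor · Signal – Fluo4 calcium-sensitive dye fluorescence, kinetic, 1 Hz baseline · Benchmarks – buffer (low) and maximal DAMGO (high) · Read-out – B score of integrated fluorescence ratio per well · Incubation – dye loading 45 min room temperature, 110 s kinetic read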
TRPC6 inhibitor = inhibitors of mouse TRPC6 channel; B-score at 10 µM; HEK293-TRPC6, membrane potential dye, ACh-evoked depolarization; active compounds read low; hit rate 1.1% among 310,000;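 active = B-score under library mean minus 3 SD, initial fluorescence not abnormally high, positive integrated signal ratio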;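 also: B-score derived from integrated fluorescence ratio over the kinetic read; more negative B-score means stronger inhibition of depolarization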
TRPC4 sel inh 2 = second selectivity test of TRPC6 inhibitors: effect on mouse TRPC4; shares compounds with TRPC6 inhibitor; HEK293 TRPC4/MOR, membrane potential dye fluorescence; channel activated by saturating DAMGO dose; inhibition, % at 10 µM; hit rate 42% among 920; AID 2776;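 active = compounds whose fluorescence signal differed from control wells by over 3 SD, either direction, in both duplicate plates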
TRPC4 spec = selectivity of TRPC6 inhibitors: effect on mouse TRPC4. shares compounds with TRPC6 inhibitor. HEK293 TRPC4/mu-opioid, membrane potential fluorescence. activity change, negative = inhibition, % at 10 µM. hit rate 61% among 920. AID 2777;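 active = rise or fall in signal beyond 3 SD of buffer-only wells in both replicate plates, either sign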;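 also: integrated kinetic ratio of fluorescence range over baseline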
HEK293 MPD ctr 2-1 = second check of TRPC6 inhibitor effects in parental HEK293 cells; shares compounds with TRPC6 inhibitor; parental HEK293 membrane potential dye fluorescence; maximal acetylcholine challenge after compound addition; signal change vs control, % at 10 µM; hit rate 31% among 920; AID 2779;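 active = membrane potential signal moving either way by over 3 SD of the maximum-effect control, in both duplicate plates, meaning non-specific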
HEK293 MPD ctr-1 = checks TRPC6 inhibitor effects in parental HEK293 cells. shares compounds with TRPC6 inhibitor. parental HEK293 membrane potential dye fluorescence. membrane potential signal change, % at 10 µM. hit rate 60% among 920;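 active = membrane potential signal shifting up or down by more than 3 SD of buffer-only wells, on both duplicate plates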
HEK293 MPD ctr-2 = parental HEK293 nonspecific activity of TRPC6 modulators; shares compounds with TRPC6 inhibitor; membrane potential dye fluorescence; membrane potential signal change, % at 10 µM; hit rate 51% among 2,400; AID 488924;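 active = membrane potential signal moves up or down beyond 5 SD from buffer-only wells, on both duplicate plates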
HEK293 MPD ctr 2-2 = parental HEK293 nonspecific activity of TRPC6 modulators, second screen; shares compounds with TRPC6 inhibitor; membrane potential dye fluorescence; after compound, maximal acetylcholine stimulation; inhibition, % at 10 µM; hit rate 14% among 2,400;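 active = membrane potential signal drops by more than 5 SD from the mean control signal, in both duplicate plates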;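 also: plate controls were acetylcholine ECmax control wells for no effect and buffer only wells for full effect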
TRPC4 ctr mod = selectivity of TRPC6 modulators against mouse TRPC4; shares compounds with TRPC6 inhibitor; HEK293 TRPC4/mu-opioid, membrane potential fluorescence; percent change from control (negative = decrease, positive = increase), % at 10 µM; hit rate 69% among 2,400; AID 488927;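 active = membrane potential signal moved up or down beyond 5 SD of buffer control wells, in both duplicate plates, actives on both sides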;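 also: plate controls were assay buffer wells for no effect and DAMGO maximal-effect wells for full effect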
TRPC4 ctr inh 2 = second check of whether TRPC6 modulators also affect mouse TRPC4; shares compounds with TRPC6 inhibitor; inhibition, % at 10 µM; HEK293 TRPC4/mu-opioid, membrane potential dye fluorescence; stimulated with maximal-effect DAMGO; hit rate 55% among 2,400;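 active = drop in membrane potential signal beyond 5 SD of the control wells in both duplicate plates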;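 also: TRPC4 counter screen for TRPC6 hits run under conditions tuned for TRPC6 not TRPC4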
TRPC6 block conf = mouse TRPC6 inhibitor confirmation; shares compounds with TRPC6 inhibitor; HEK293-TRPC6, membrane potential dye, ACh-evoked depolarization; inhibition, % at 10 µM; hit rate 43% among 3,300;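 active = fluorescence ratio falls more than 5 SD below the full-stimulation control mean, in both duplicate runs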;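 also: integrated fluorescence ratio of peak minus minimum over baseline after agonist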
TRPC6 act conf = confirmation of mouse TRPC6 activators; shares compounds with TRPC6 inhibitor; HEK293-TRPC6 membrane potential dye fluorescence, FDSS; activation, % at 10 µM; hit rate 11% among 2,800; AID 488961;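 active = ratio signal rise beyond 5 SD above unstimulated control wells' mean, seen in both duplicate runs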;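 also: plate controls were buffer EC0 wells for no effect and acetylcholine ECmax response for full effect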
* = called active by the depositor; i = inactive; x = no result shown. Shown are actives, neighbours in structure and some others; about 2.3% of the full set was active somewhere.

SMILES	TRPC4 potent	TRPC4 block	TRPC6 act	TRPC4 act	TRPC6 inhibitor	HEK293 MPD ctr-2	HEK293 MPD ctr 2-2	TRPC4 ctr mod	TRPC4 ctr inh 2	TRPC6 block conf	TRPC6 act conf	others
CC(C)Cc1csc(NC(=O)c2ccccc2Cl)c1C(=O)O	i	i	i	i	i	x	x	x	x	x	x
COC(=O)/C(C#N)=C/c1c[nH]c2ccccc12	i	i	i	i	i	x	x	x	x	x	x
Cc1[nH]c(C)c(S(=O)(=O)NCc2ccc(Cl)cc2)c1C(=O)N1CCCC1	i	i	i	i	i	x	x	x	x	x	x
O=C(Nc1cccnc1Cl)c1cc(-c2ccc(Br)cc2)on1	i	i	i	i	i	x	x	x	x	x	x
COC1=C(Nc2ccccc2OC)C(=O)c2ccccc2C1=O	i	i	i	i	-5.8*	-91%*	i	-24%*	38%*	i	i
COc1ccc(Nc2ncnc3ccccc23)cc1	i	i	i	i	i	x	x	x	x	x	x
Cc1sc(NC(=O)c2ccco2)c(C(c2cccnc2)N2CCN(c3ccc(F)cc3)CC2)c1C (stereo not drawn)	i	i	i	i	i	x	x	x	x	x	x
CCOc1ccc(NC(=O)CC2C(=O)N(CC)C(=S)N2CCNC(C)=O)cc1 (stereo not drawn)	i	i	i	i	-5.5*	i	i	i	i	i	i
COCc1nnc(NC(=O)c2cc(OC)c(OC)cc2[N+](=O)[O-])s1	i	i	i	i	i	x	x	x	x	x	x
Cc1ccc(NC2(C#N)C(=O)Nc3ccccc32)cc1C (stereo not drawn)	i	i	i	i	i	x	x	x	x	x	x
c1ccc(-n2cccc2CNC2CCCCC2)cc1	i	i	i	i	-6.9*	x	x	x	x	i	x	TRPC4 sel inh 2=i;TRPC4 spec=i;HEK293 MPD ctr 2-1=i;HEK293 MPD ctr-1=i
CC(/C=N/n1c(-c2cccnc2)n[nH]c1=S)=C\c1ccco1	i	i	i	i	i	x	x	x	x	x	x
COc1cc(OC)cc(C(=O)NCC2CCCN(C(=O)c3csc(C)n3)C2)c1 (stereo not drawn)	i	i	i	i	i	x	x	x	x	x	x
Oc1cccc2ccc(Nc3ccccn3)nc12	i	i	i	i	-9.1*	x	x	x	x	i	i	TRPC4 sel inh 2=i;TRPC4 spec=-15%*;HEK293 MPD ctr 2-1=i;HEK293 MPD ctr-1=-180%*
Cc1ccc(C)c2c(N)c3c(nc12)CCCCC3 (tested in a mixture with another compound)	i	-7*	i	i	-5.8*	-118%*	i	-22%*	i	i	i
Cc1cc(C)n(-c2ccc(C(F)(F)F)cc2[N+](=O)[O-])n1	i	i	i	i	-5.3*	i	i	9.5%*	i	i	i
N#C/C(=C\c1ccc(N2CCOCC2)o1)C(=O)NCCc1ccccc1	i	i	14*	i	i	774%*	135%*	129%*	i	i	96%*
CC(C)(C)N=C1NN=C(c2ccc(Cl)cc2)CS1	i	i	i	i	i	x	x	x	x	x	x
O=C(CNC(=S)N(Cc1ccccc1)Cc1cccnc1)N1CCOCC1	i	i	i	i	i	x	x	x	x	x	x
Cc1ccc(/C=c2\sc3n(c2=O)CN(c2ccc(Br)cc2)CN=3)o1	i	i	i	i	-5.6*	i	i	i	i	i	i
COc1ccc(C(CNC(=O)Nc2ccc(Cl)cc2)N2CCN(C)CC2)cc1 (stereo not drawn)	i	i	i	i	i	x	x	x	x	x	x
O=C1CCC([N+](=O)[O-])C(c2ccccc2C(F)(F)F)N1 (stereo not drawn)	i	i	i	i	-5.1*	i	i	i	i	i	i
CCCCOc1ccc(C2=CSC3=NCCN23)cc1[N+](=O)[O-]	i	i	i	i	-5.1*	-75%*	i	-20%*	44%*	44%*	i
Cc1ccc(S(=O)(=O)Nc2c(C)n(C)n(-c3ccccc3)c2=O)cc1C(=O)OCC(=O)N1CCCC(C)C1 (stereo not drawn)	i	i	i	i	i	x	x	x	x	x	x
O=C(COC(=O)c1cc[n+]([O-])cc1)Nc1ccc([N+](=O)[O-])cc1Cl	i	i	i	i	-8.9*	-314%*	i	-52%*	62%*	44%*	i
CCn1c(C)[n+](Cc2ccccc2)c2ccc(Cl)cc21	i	i	i	i	i	x	x	x	x	x	x
CN1CCCC(C#CC(O)(c2ccccc2)c2ccccc2)C1 (stereo not drawn)	i	i	i	i	-8.8*	x	x	x	x	i	i	TRPC4 sel inh 2=i;TRPC4 spec=i;HEK293 MPD ctr 2-1=i;HEK293 MPD ctr-1=i
CC(=O)c1cc2c(cc1NC(=O)c1cnc(C)cn1)OCO2	i	i	i	i	-11*	x	x	x	x	i	i	TRPC4 sel inh 2=74%*;TRPC4 spec=-28%*;HEK293 MPD ctr 2-1=i;HEK293 MPD ctr-1=-412%*
COc1ccc(Cl)cc1C(=O)CSc1nc(N)cc(N)n1	i	i	13*	i	-8.5*	i	i	i	i	72%*	173%*
